Test results: ChEMBL document CHEMBL3091378, “Design, synthesis and biological evaluation of α-substituted isonipecotic acid benzothiazole analogues as potent bacterial type II topoisomerase inhibitors” (Bioorg Med Chem Lett, 2013)
Values after ≈ are worked out from the molar mass of the structure shown.

Tests used:
[1] = Inhibition of Escherichia coli DNA gyrase ATPase subunit A2B2 after 60 mins by malachite green staining assay
In short: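 E. coli gyrase A2B2, 10 nM, with 0.08 mg/mL DNA in 35 mM Tris pH 7.5, 24 mM KCl, 2 mM MgCl2, 6.5% glycerol, 0.1 mg/mL BSA, 2 mM DTT, 5% DMSO. Started with 1 mM ATP, 30 °C for 60 min. Phosphate read with malachite green at 600 nm after 5 min. IC50 taken against no-compound and no-enzyme controls.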

Enterococcus faecalis = experiment: Antibacterial activity against Enterococcus faecalis ATCC 29212 assessed as growth inhibition after 16 to 20 hrs by broth microdilution method; format: functional
In short: (§1)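 Broth microdilution susceptibility testing following the CLSI M7-A7 standard; MIC determined.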

Haemophilus influenzae = experiment: Antibacterial activity against Haemophilus influenzae ATCC 49247 assessed as growth inhibition after 16 to 20 hrs by broth microdilution method; format: functional; in short: as §1
Streptococcus pyogenes = experiment: Antibacterial activity against Streptococcus pyogenes ATCC 51339 assessed as growth inhibition after 16 to 20 hrs by broth microdilution method; format: functional; in short: as §1
Staphylococcus aureus = experiment: Antibacterial activity against Staphylococcus aureus ATCC 29213 assessed as growth inhibition after 16 to 20 hrs by broth microdilution method; format: functional; in short: as §1
[2] = Solubility of the compound in PBS at pH 7.4 after 24 hrs by turbidimetric analysis; format: physicochemical
In short: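 Doubling dilutions in DMSO diluted 20-fold into 100 mM PBS pH 7.4, equilibrated 24 h at room temperature, absorbance read at 620 nm. Value is the highest concentration with no measurable precipitate.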

[3] = AUC in mouse at 3 mg/kg, iv; format: ADME, organism-based; design: dose 3 mg/kg, route intravenous; settings: plasma
In short: (§2)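 Single 3 mg/kg dose given as an IV bolus by tail vein or by oral gavage, dose volume 5 mL/kg. Rats were bled by jugular vein catheter. Anaesthetised mice were bled from the retro-orbital plexus. Plasma was extracted into methanol and drug measured by LC/MS/MS. Cmax (oral), AUC and clearance (IV) and bioavailability were calculated from plasma concentrations.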

[4] = AUC in rat at 3 mg/kg, iv; format: ADME, organism-based; design: dose 3 mg/kg, route intravenous; settings: plasma; in short: as §2
[5] = Cmax in mouse at 3 mg/kg, po; format: ADME, organism-based; design: dose 3 mg/kg, route oral; settings: in vivo; in short: as §2
[6] = Clearance in rat at 3 mg/kg, iv; format: ADME, organism-based; design: dose 3 mg/kg, route intravenous; settings: in vivo; in short: as §2
DNA gyrase = DNA gyrase (Staphylococcus aureus, UniProt P0A0K8+P20831); experiment: Inhibition of Staphylococcus aureus DNA gyrase ATPase subunit GyrA2/GyrB2 after 60 mins by malachite green staining assay; format: protein-complex assay
DNA gyrase, sequence (P0A0K8 whole entry): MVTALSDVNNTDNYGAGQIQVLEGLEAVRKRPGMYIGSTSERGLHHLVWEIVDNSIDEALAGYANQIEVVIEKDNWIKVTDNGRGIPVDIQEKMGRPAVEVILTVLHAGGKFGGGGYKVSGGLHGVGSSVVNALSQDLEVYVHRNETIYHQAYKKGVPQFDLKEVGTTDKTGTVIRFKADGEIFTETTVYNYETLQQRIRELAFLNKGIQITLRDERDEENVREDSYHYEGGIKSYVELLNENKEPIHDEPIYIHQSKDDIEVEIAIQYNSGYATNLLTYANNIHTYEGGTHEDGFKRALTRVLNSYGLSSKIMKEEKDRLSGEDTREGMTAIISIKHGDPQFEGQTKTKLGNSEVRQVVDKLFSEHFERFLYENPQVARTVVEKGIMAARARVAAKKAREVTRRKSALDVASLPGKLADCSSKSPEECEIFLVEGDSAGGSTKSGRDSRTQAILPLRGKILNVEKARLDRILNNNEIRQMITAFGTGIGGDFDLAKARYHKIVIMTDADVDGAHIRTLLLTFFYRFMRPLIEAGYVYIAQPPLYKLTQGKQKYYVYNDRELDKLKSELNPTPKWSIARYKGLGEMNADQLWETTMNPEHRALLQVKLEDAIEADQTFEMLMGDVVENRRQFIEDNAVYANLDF
DNA gyrase, sequence (P20831 whole entry): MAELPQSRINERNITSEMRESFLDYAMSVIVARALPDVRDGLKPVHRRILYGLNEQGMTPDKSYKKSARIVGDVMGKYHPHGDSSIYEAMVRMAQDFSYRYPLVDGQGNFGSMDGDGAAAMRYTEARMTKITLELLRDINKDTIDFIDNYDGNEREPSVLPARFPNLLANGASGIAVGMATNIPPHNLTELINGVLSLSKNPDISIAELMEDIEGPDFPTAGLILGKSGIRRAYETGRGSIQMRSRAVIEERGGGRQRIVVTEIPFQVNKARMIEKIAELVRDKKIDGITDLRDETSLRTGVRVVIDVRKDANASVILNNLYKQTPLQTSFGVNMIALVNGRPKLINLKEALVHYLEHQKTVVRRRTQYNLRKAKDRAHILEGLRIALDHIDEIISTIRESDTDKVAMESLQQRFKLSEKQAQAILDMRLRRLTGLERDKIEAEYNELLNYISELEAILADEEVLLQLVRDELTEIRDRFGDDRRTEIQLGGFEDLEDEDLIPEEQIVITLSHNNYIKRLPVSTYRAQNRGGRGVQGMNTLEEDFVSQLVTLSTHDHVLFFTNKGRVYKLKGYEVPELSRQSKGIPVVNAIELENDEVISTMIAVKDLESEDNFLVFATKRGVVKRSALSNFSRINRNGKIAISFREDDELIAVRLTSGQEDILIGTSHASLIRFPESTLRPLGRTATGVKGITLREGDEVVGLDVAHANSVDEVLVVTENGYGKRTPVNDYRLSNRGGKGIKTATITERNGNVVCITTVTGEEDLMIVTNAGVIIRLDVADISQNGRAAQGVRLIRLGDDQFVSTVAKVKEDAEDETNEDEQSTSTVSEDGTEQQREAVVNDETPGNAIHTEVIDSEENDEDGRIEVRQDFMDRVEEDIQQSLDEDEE
In short: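 S. aureus gyrase A2B2, 10 nM, with 0.08 mg/mL DNA in 40 mM HEPES pH 7.6, 10 mM Mg acetate, 0.5 M K glutamate, 0.01 mg/mL BSA, 2 mM DTT, 5% DMSO. Reaction started with 1 mM ATP and run 60 min at 30 °C. Malachite green absorbance read at 600 nm. IC50 derived using no-compound and no-enzyme controls.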

[7] = Intrinsic clearance in mouse liver microsomes at 10 uM by LC-MS analysis; format: ADME, Microsome; settings: read-out: CLH
In short: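 Compound at 10 μM, duplicate, 0.1% DMSO, with mouse liver microsomes at 1 mg/mL protein. Started with 1 mM NADPH and stopped at 0, 10, 30 and 60 min. Acetonitrile extracts analysed by LCMS. T1/2 taken from the slope of peak area over time, then converted to intrinsic clearance.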

[8] = Oral bioavailability in rat at 3 mg/kg; format: ADME, organism-based; settings: in vivo; in short: as §2
[9] = Oral bioavailability in mouse at 3 mg/kg; format: ADME, organism-based; settings: in vivo; in short: as §2
[10] = Cmax in rat at 3 mg/kg, po; format: ADME, organism-based; design: dose 3 mg/kg, route oral; settings: in vivo; in short: as §2
[11] = Clearance in mouse at 3 mg/kg, iv; format: ADME, organism-based; design: dose 3 mg/kg, route intravenous; settings: in vivo; in short: as §2

Compound	IC50 [1]	MIC (Enterococcus faecalis)	MIC (Haemophilus influenzae)	MIC (Streptococcus pyogenes)	MIC (Staphylococcus aureus)	solubility kinetic at 24 h [2]	AUC [3]	AUC [4]	Cmax [5]	clearance [6]	IC50 (DNA gyrase)	CLint scaled at 10 µM [7]	bioavailability [8]	bioavailability [9]	Cmax [10]	clearance [11]
CCNC(=O)Nc1nc2cc(-c3cnc(N4CCCCC4(C)C(=O)O)nc3)cc(-c3ccccn3)c2s1 (stereo not drawn)	0.007 µg/mL (≈ 0.0135 µM)	0.5 µg/mL (≈ 0.966 µM)	8 µg/mL (≈ 15.5 µM)	0.5 µg/mL (≈ 0.966 µM)	0.5 µg/mL (≈ 0.966 µM)	6.25 µg/mL (≈ 12.1 µM)	–	–	–	–	–	–	–	–	–	–
CCNC(=O)Nc1nc2cc(-c3ccc(N4CCC(C)(C(=O)O)CC4)nc3)cc(-c3ccccn3)c2s1	–	0.03 µg/mL (≈ 0.0581 µM)	2 µg/mL (≈ 3.87 µM)	0.12 µg/mL (≈ 0.232 µM)	0.12 µg/mL (≈ 0.232 µM)	> 800 µg/mL	7600 ng·h/mL	6600 ng·h/mL	1700 ng/mL	7.6 mL/min/kg	23.2 nM	< 5.8 mL/min/kg	31%	33%	600 ng/mL	6.5 mL/min/kg
CCNC(=O)Nc1nc2cc(-c3cnc(N4CCC(CC)(C(=O)O)CC4)nc3)cc(-c3ccccn3)c2s1	–	0.015 µg/mL (≈ 0.0282 µM)	4 µg/mL (≈ 7.52 µM)	0.06 µg/mL (≈ 0.113 µM)	0.06 µg/mL (≈ 0.113 µM)	> 800 µg/mL	14300 ng·h/mL	27700 ng·h/mL	6100 ng/mL	1.5 mL/min/kg	22.6 nM	< 5.8 mL/min/kg	80%	87%	3500 ng/mL	3.5 mL/min/kg
CCNC(=O)Nc1nc2cc(-c3cnc(N4CCC(N)(C(=O)O)CC4)nc3)cc(-c3ccccn3)c2s1	0.025 µg/mL (≈ 0.0482 µM)	> 16 µg/mL	> 16 µg/mL	4 µg/mL (≈ 7.71 µM)	> 16 µg/mL	25 µg/mL (≈ 48.2 µM)	–	–	–	–	–	–	–	–	–	–
CCNC(=O)Nc1nc2cc(-c3cccnc3)cc(-c3ccccn3)c2s1	–	0.12 µg/mL (≈ 0.32 µM)	–	–	–	6.25 µg/mL (≈ 16.6 µM)	–	–	–	–	37.3 nM	–	–	–	–	–
CCNC(=O)Nc1nc2cc(-c3cnc(N4CCC(C(=O)O)(S(C)(=O)=O)CC4)nc3)cc(-c3ccccn3)c2s1	0.015 µg/mL (≈ 0.0258 µM)	4 µg/mL (≈ 6.88 µM)	> 16 µg/mL	4 µg/mL (≈ 6.88 µM)	> 16 µg/mL	> 800 µg/mL	–	–	–	–	–	–	–	–	–	–
CCNC(=O)Nc1nc2cc(-c3cnc(N4CCC(C)(C(=O)O)CC4)cn3)cc(-c3ccccn3)c2s1	–	0.03 µg/mL (≈ 0.058 µM)	8 µg/mL (≈ 15.5 µM)	0.12 µg/mL (≈ 0.232 µM)	0.5 µg/mL (≈ 0.966 µM)	> 800 µg/mL	–	–	–	–	38.6 nM	< 5.8 mL/min/kg	–	–	–	–
CCNC(=O)Nc1nc2cc(-c3cnc(N4CCCC(C)(C(=O)O)CC4)nc3)cc(-c3ccccn3)c2s1 (stereo not drawn)	–	–	8 µg/mL (≈ 15 µM)	0.12 µg/mL (≈ 0.226 µM)	0.12 µg/mL (≈ 0.226 µM)	> 800 µg/mL	–	–	–	–	11.3 nM	< 5.8 mL/min/kg	–	–	–	–
CCNC(=O)Nc1nc2cc(-c3nc(N4CCC(C)(C(=O)O)CC4)ns3)cc(-c3ccccn3)c2s1	–	–	> 16 µg/mL	1 µg/mL (≈ 1.91 µM)	1 µg/mL (≈ 1.91 µM)	–	–	–	–	–	107 nM	–	–	–	–	–
